Tests used:
Mu-type opioid receptor = Mu-type opioid receptor (Homo sapiens, UniProt P35372); assay: Inhibition of [125I]Enkephalin binding to human mu opioid receptor from membranes of HEK293 cells
Summary of the method: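 Filter binding on membranes of HEK293 cells overexpressing human mu opioid receptor, measuring displacement of [125I]-Enkephalin. IC50 came from full dose–response curves on purified material, in single determinations.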

[1] = target: Delta-type opioid receptor (Homo sapiens, UniProt P41143); assay: ChEBML_145338
Delta-type opioid receptor, sequence (P41143 whole entry): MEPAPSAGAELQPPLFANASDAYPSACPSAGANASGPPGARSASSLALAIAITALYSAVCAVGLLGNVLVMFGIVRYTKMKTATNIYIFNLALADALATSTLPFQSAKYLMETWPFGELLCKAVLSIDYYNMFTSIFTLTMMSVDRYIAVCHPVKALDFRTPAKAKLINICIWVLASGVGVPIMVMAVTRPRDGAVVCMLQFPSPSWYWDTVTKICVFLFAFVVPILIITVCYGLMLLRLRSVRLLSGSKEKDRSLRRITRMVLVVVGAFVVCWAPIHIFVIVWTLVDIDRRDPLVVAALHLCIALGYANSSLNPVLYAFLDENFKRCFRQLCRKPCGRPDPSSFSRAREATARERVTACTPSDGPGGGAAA
Excerpt: Inhibition of [125I]deltorphin binding to human delta opioid receptor from membranes of HEK293 cells

Mu-type opioid receptor, sequence (P35372 whole entry): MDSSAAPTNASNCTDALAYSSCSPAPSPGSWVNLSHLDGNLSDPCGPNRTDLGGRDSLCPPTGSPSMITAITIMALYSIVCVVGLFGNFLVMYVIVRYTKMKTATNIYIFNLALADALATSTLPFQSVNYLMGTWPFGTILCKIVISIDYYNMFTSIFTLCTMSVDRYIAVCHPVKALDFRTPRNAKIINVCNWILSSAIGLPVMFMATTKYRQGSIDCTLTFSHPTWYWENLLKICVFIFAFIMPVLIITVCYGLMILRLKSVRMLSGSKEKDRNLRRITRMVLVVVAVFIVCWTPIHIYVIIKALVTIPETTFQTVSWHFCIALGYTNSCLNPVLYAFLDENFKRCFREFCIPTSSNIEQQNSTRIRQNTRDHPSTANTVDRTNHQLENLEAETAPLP

Question: How did the IC50 (Mu-type opioid receptor) turn out when O=c1c(-c2ccccc2)cccn1C(CN1CCCC1)c1ccccc1 (configuration not stated) [3-Phenyl-1-(1-phenyl-2-pyrrolidin-1-yl-ethyl)-1H-pyridin-2-one] was run?
Answer: Its IC50 is over 10 µM.

Question: What about the IC50 [1] of the same molecule?
Answer: The IC50 was over 10 µM.

Reference: BindingDB's records for doi:10.1016/s0960-894x(03)00033-7 (Astrazeneca R&D, 2003)
